The record followed here is ChEMBL document CHEMBL1142901, “Design and synthesis of pyrimido[4,5-b][1,4]benzothiazine derivatives, as potent 15-lipoxygenase inhibitors” (Bioorg Med Chem, 2007).

A value given as a limit tells only on which side of the number the result lay.

The nature of data set [1]: Partition co-efficient, log P of the compound. Type of data set: physicochemical. The conditions noted are these: octanol/water.
Data set [2] can be described thus: Inhibition of soybean 15-lipoxygenase. More on the design: species or system Glycine max. Put shortly:
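Soybean 15-lipoxygenase (final 167 U/mL, kept on ice) in 0.2 M borate buffer pH 9.00 with linoleic acid (134 µM) substrate. Activity followed as absorbance increase at 234 nm from 30 to 90 s after enzyme addition. Compounds added in ethanol (final 1%); ethanol-only uninhibited controls measured at regular intervals. IC50 by linear interpolation between points around 50% activity.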

In data set [1], `Cc1nc(N2CCN(C)CC2)nc2c1Nc1ccccc1S2` returned a logP of 1.95. Besides, the IC50 in data set [2] came out at 18 µM.

`Cc1nc(N2CCOCC2)nc2c1Nc1ccccc1S2` came in with a logP in data set [1] of 1.7. This molecule gave an IC50 in data set [2] of 53 µM.

Molecule `Cc1nc(N2CCCC2)nc2c1Nc1ccccc1S2` registered a lipophilicity (logP) in data set [1] of 2.49. In addition, the midpoint of inhibition in data set [2], the IC50, lay at 48 µM.

In data set [1], `CCN1CCN(c2nc(C)c3c(n2)Sc2ccccc2N3)CC1` came in with a logP of 2.19. In data set [2], it took 34 µM to reach half-maximal inhibition (IC50).

The molecule `Cc1nc(N2CCC(O)CC2)nc2c1Nc1ccccc1S2` showed a logP in data set [1] of 1.95. In data set [2], this molecule came in with an IC50 above 200 µM.

In turn, `Cc1nc(N2CCN(c3ccccc3)CC2)nc2c1Nc1ccccc1S2` showed a logP in data set [1] of 3.15. In addition, the IC50 in data set [2] was above 200 µM.

`Cc1nc(N2CCCCC2)nc2c1Nc1ccccc1S2` returned a logP in data set [1] of 2.74. The IC50 in data set [2] is 58 µM.

Take `Cc1nc(N2CCC(C)CC2)nc2c1Nc1ccccc1S2`: the logP in data set [1] came to 2.98. Besides, it took 76 µM to reach half-maximal inhibition in data set [2] (IC50).

The logP is the decadic logarithm of the partition coefficient of the neutral form, usually between octanol and water. A lower logP goes with lower lipophilicity. For orientation: IC50 means the concentration needed to halve the response being measured. Lower therefore signals greater potency in that assay.
